Calls of active or inactive are those of the source. The rule behind the calls is not given here.
Assays:
[1] = molecular target: Signal transducer and activator of transcription 3 (Mus musculus, UniProt P42227); assay: Inhibition of oligonucleotide [32P]-labelled 5'-AGCITCATTTCCCGTAAATCCCTA probe binding to STAT3 SH2 domain (unknown origin) preincubated for 30 mins followed by hSIE probe addition by EMSA analysis
[2] = system: MDA-MB-468; assay: Antiproliferative activity against human MDA-MB-468 cells harbouring STAT3 assessed as reduction in cell viability incubated for 72 hrs by CyQuant assay; format: functional, cell-based; settings: MDA-MB-468, 72 h
[3] = system: NIH3T3; assay: Inhibition of oligonucleotide [32P]-labelled 5'-AGATTTCTAGGAATTCAA probe binding to STAT5 homodimer in mouse NIH3T3 nuclear extract at 10 uM preincubated for 30 mins followed by MGFe probe addition by EMSA analysis
[4] = molecular target: T1, Signal transducer and activator of transcription 1 (Mus musculus) (UniProt P42225); assay: Inhibition of oligonucleotide [32P]-labelled 5'-AGCITCATTTCCCGTAAATCCCTA probe binding to STAT1 homodimer in mouse NIH3T3 nuclear extract at 10 uM preincubated for 30 mins followed by hSIE probe addition by EMSA analysis
T1 sequence (whole entry): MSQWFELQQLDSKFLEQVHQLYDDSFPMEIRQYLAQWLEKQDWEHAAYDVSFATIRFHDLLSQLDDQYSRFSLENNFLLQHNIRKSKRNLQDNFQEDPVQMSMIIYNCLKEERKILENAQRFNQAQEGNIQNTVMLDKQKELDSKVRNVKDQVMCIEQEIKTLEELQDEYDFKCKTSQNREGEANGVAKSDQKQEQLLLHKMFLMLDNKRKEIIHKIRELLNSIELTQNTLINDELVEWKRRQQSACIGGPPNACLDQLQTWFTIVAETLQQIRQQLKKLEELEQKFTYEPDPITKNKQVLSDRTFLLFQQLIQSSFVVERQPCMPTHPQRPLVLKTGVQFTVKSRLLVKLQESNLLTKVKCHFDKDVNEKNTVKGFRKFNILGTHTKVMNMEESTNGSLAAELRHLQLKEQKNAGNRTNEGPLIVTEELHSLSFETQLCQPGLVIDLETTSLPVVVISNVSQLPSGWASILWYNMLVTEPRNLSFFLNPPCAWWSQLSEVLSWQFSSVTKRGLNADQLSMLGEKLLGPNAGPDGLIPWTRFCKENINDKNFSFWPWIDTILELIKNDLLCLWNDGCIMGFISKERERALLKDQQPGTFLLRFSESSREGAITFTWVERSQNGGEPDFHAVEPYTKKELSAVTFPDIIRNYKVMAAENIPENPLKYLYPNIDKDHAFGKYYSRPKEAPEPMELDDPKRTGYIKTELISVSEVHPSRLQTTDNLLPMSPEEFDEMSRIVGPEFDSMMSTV

[5] = system: MDA-MB-231; assay: Anticlonogenic activity against human MDA-MB-231 cells assessed as inhibition of colony formation upto 1 uM incubated for 4 hrs by crystal violet staining based assay; format: functional, cell-based; settings: dose microM <=1, time 4.0 hrs
In short: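 MDA-MB-231 cells seeded as single-cell cultures (250 cells per well), treated once the next day with compound at 0–1 μM and grown until large colonies were visible. Colonies stained with crystal violet for 4 h and photographed. Three independent determinations.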

[6] = system: MCF7; assay: Antiproliferative activity against human MCF7 cells assessed as reduction in cell viability incubated for 72 hrs by CyQuant assay; format: functional, cell-based; settings: MCF7, 72 h
[7] = system: MCF-10A; assay: Cytotoxicity against human MCF-10A cells assessed as reduction in cell viability incubated for 72 hrs by CyQuant assay; format: cell-based
[8] = system: MCF7; assay: Antiproliferative activity against human MCF7 cells assessed as reduction in cell viability at 2 uM incubated for 24 hrs by Trypan blue exclusion dye based phase contrast microscopic analysis; format: functional
In short: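 Cells in 6-well culture, untreated or treated once with 2 μM compound. Harvested every 24 h (up to 96 h) and counted as viable cells by trypan blue exclusion under phase-contrast microscopy. Counts plotted against duration of treatment.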

[9] = system: MDA-MB-231; assay: Antiproliferative activity against human MDA-MB-231 cells assessed as reduction in cell viability incubated for 72 hrs by CyQuant assay; format: functional, cell-based; settings: MDA-MB-231, 72 h
[10] = molecular target: Signal transducer and activator of transcription 3 (Homo sapiens) (UniProt P40763); assay: Inhibition of oligonucleotide [32P]-labelled 5'-AGCITCATTTCCCGTAAATCCCTA hSIE probe binding to STAT3 in human MDA-MB-468 cell nuclear extract at 5 uM by EMSA analysis; settings: time upper […], TDE = time-dependent effect
[11] = Inhibition of oligonucleotide [32P]-labelled 5'-AGATTTCTAGGAATTCAA probe binding to STAT5 homodimer in mouse NIH3T3 nuclear extract preincubated for 30 mins followed by MGFe probe addition by EMSA analysis
[12] = molecular target: Signal transducer and activator of transcription 3 (Homo sapiens) (UniProt P40763); assay: Inhibition of STAT3 phosphorylation at Y705 residues in human MDA-MB-468 whole cell lysate at 0.5 to 2 uM incubated for 2 hrs by immunoblotting analysis; format: subcellular; settings: dose 0.5-2 µM
[13] = molecular target: Signal transducer and activator of transcription 3 (Homo sapiens) (UniProt P40763); assay: Inhibition of oligonucleotide [32P]-labelled 5'-AGCITCATTTCCCGTAAATCCCTA hSIE probe binding to STAT3 in human MDA-MB-468 cell nuclear extract at 0.5 to 5 uM incubated for 3 hrs by EMSA analysis; settings: dose 0.5-5 µM
[14] = system: MDA-MB-231; assay: Antiproliferative activity against human MDA-MB-231 cells harbouring STAT3 assessed as reduction in cell viability at upto 10 uM incubated for 72 hrs by CyQuant assay; format: functional, cell-based; settings: MDA-MB-231, 72 h

Signal transducer and activator of transcription 3 (Homo sapiens), sequence (P40763 whole entry): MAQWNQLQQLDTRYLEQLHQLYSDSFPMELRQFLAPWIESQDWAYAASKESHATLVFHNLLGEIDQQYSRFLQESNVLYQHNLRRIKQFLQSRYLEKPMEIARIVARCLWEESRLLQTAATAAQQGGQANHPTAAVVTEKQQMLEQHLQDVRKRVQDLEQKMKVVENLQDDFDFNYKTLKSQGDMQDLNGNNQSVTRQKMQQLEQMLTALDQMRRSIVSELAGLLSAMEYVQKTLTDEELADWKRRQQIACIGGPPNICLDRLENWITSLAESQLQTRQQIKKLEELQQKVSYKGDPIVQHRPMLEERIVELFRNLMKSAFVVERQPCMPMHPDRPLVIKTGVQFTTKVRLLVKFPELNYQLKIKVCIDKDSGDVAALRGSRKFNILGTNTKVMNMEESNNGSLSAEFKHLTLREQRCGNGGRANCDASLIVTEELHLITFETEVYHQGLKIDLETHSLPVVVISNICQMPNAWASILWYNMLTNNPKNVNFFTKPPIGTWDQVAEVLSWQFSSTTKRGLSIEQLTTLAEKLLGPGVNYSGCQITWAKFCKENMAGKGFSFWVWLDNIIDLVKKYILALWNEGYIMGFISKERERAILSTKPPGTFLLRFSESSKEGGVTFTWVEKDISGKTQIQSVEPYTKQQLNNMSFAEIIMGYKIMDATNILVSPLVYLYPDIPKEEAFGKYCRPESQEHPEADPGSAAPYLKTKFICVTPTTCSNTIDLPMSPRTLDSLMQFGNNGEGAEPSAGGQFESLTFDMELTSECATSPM
Signal transducer and activator of transcription 3, sequence (P42227 whole entry, the tested form may be a part): as the sequence (P40763 whole entry) above, with E760D counted along it

NC(=O)c1ccc(N(Cc2ccc(C3CCCCC3)cn2)C(=O)[C@H]2CCN2S(=O)(=O)c2c(F)c(F)c(F)c(F)c2F)c(F)c1
IC50 [1]: > 2000 nM

CNC(=O)c1ccc(N(Cc2ccc(C3CCCCC3)cn2)C(=O)[C@H]2CCN2S(=O)(=O)c2c(F)c(F)c(F)c(F)c2F)cc1O
EC50 [2]: 1800 nM | inhibition [3]: Active | inhibition [4]: Active | inhibition [5]: inactive | EC50 [6]: 3800 nM | EC50 [7]: 4600 nM | Activity [8]: inactive | EC50 [9]: 1800 nM | inhibition [10]: Tde

O=C(O)c1ccc(N(Cc2ccc(C3CCCCC3)cc2)C(=O)[C@H]2CCN2S(=O)(=O)c2c(F)c(F)c(F)c(F)c2F)c(F)c1
IC50 [11]: 17500 nM | EC50 [9]: > 10000 nM

O=C(NO)c1ccc(N(Cc2cnc(C3CCCCC3)cn2)C(=O)[C@H]2CCN2S(=O)(=O)c2c(F)c(F)c(F)c(F)c2F)c(F)c1
IC50 [1]: > 2000 nM

CC(=O)c1cc2c(o1)C(=O)c1ccccc1C2=O [NAPABUCASIN]
inhibition [12]: Active | EC50 [6]: 1490 nM | inhibition [13]: Active | EC50 [14]: 1800 nM

From ChEMBL document CHEMBL4706639, “Discovery of Novel Azetidine Amides as Potent Small-Molecule STAT3 Inhibitors” (J Med Chem, 2021)
